From ChEMBL document CHEMBL5385854, “Discovery of PPARγ and glucocorticoid receptor dual agonists to promote the adiponectin and leptin biosynthesis in human bone marrow mesenchymal stem cells” (Eur J Med Chem, 2023)
The source made the active and inactive calls. The calls are words filed in the database; no cut-off is given here.

Tests used:
Mesenchymal stem cells [1] = experiment: Induction of adipogenesis in human BMMSC cells assessed as increase in lipid droplet accumulation at 30 uM after 7 days by Oil red O and hematoxylin staining based assay relative to IDX control; type: functional, cell-based; details: time 7.0 day
How it was run: (§1)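 hBM-MSCs grown in low-glucose DMEM (1 g/L) with 10% FBS, Glutamax and penicillin-streptomycin, then differentiated in IDX medium containing compound, refreshed on days 3 and 6. On day 7, cells fixed in 10% neutral buffered formalin for 40 min and stained with 0.2% Oil Red O for 15 min, nuclei with hematoxylin. Dye eluted in isopropanol and read at 540 nm against IDX control.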

[2] = Induction of adiponectin biosynthesis in human BMMSC cells assessed as adiponectin level at 10 uM measured after 7 days by ELISA (IDX Control = 100 +/- 57 pg/ml); type: functional, Mesenchymal stem cells; details: time 7 day
[3] = Induction of leptin biosynthesis in human BMMSC cells assessed as leptin level at 10 uM measured after 7 days by ELISA (RVB = 18 + /- 18 pg/ml); type: functional, Mesenchymal stem cells; details: time 7 day
[4] = Induction of leptin biosynthesis in human BMMSC cells assessed as leptin level at 5 uM measured after 7 days by ELISA (RVB = 18 + /- 18 pg/ml); type: functional, Mesenchymal stem cells; details: time 7 day
Mesenchymal stem cells [5] = experiment: Induction of adipogenesis in human BMMSC cells assessed as increase in lipid droplet accumulation at 5 uM after 7 days by Oil red O and hematoxylin staining based assay relative to IDX control; type: functional, cell-based; details: time 7.0 day; how it was run: as §1
[6] = Induction of adiponectin biosynthesis in human BMMSC cells assessed as adiponectin level at 5 uM measured after 7 days by ELISA (IDX Control = 100 +/- 57 pg/ml); type: functional, Mesenchymal stem cells; details: time 7 day
How it was run: (§2)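 Human bone-marrow MSCs grown in low-glucose DMEM (1 g/L) with 10% FBS, 1% penicillin-streptomycin and 1% Glutamax. Compounds were given in adipogenic IDX medium, refreshed on days 3 and 6. On day 7, supernatant adiponectin was quantified by Quantikine ELISA against the IDX control. Mean ± SD, n = 3 independent experiments; one-way ANOVA with post-hoc tests.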

[7] = Induction of adiponectin biosynthesis in human BMMSC cells assessed as adiponectin level at 300 uM measured after 7 days by ELISA (IDX Control = 100 +/- 57 pg/ml); type: functional, Mesenchymal stem cells; details: time 7 day; how it was run: as §2
[8] = Induction of leptin biosynthesis in human BMMSC cells assessed as leptin level at 300 uM measured after 7 days by ELISA (RVB = 18 + /- 18 pg/ml); type: functional, Mesenchymal stem cells; details: time 7 day
[9] = Induction of adiponectin biosynthesis in human BMMSC cells assessed as fold increase in production at 30 uM measured after 7 days by ELISA relative to IDX control; type: functional, Mesenchymal stem cells; details: time 7 day, 168 h; how it was run: as §2
[10] = Induction of adiponectin biosynthesis in human BMMSC cells assessed as adiponectin level measured after 7 days by ELISA; details: Mesenchymal stem cells, 168 h
[11] = Induction of leptin biosynthesis in human BMMSC cells assessed as leptin level at 1 uM measured after 7 days by ELISA (RVB = 18 + /- 18 pg/ml); type: functional, Mesenchymal stem cells; details: time 7 day
[12] = Induction of leptin biosynthesis in human BMMSC cells assessed as fold increase in production at 30 uM measured after 10 days by ELISA relative to control; details: time 10 day

| Structure (SMILES) | Activity [2] [pg/mL] | Activity [3] [pg/mL] | other results |
| --- | --- | --- | --- |
| COc1cc(/C=C/C(=O)c2c(O)cc(C)oc2=O)ccc1O (stereo in doubt; form 1) [listing 1 of 2 here] | – | – | Activity (Mesenchymal stem cells [1]): Active |
| Cc1cc(O)c(C(=O)/C=C/c2ccccc2)c(=O)o1 | 580 | 38 | – |
| COc1cc(/C=C/C(=O)c2c(O)cc(C)oc2=O)ccc1F | 567 | 40 | – |
| COc1ccc(Cl)cc1C(=O)NCCc1ccc(S(=O)(=O)NC(=O)NC2CCCCC2)cc1 [GLYBURIDE] | – | – | Activity [4]: 30 pg/mL; Activity (Mesenchymal stem cells [5]): Active; Activity [6]: 475 pg/mL |
| CC(=O)Oc1ccccc1C(=O)O [ASPIRIN] | – | – | Activity [7]: 330 pg/mL; Activity [8]: 20 pg/mL |
| Cc1cc(O)c(C(=O)/C=C/c2ccc3c(c2)OCO3)c(=O)o1 | 208 | 91 | – |
| Cc1cc(O)c(C(=O)/C=C/c2ccc(F)c(F)c2)c(=O)o1 | 432 | 76 | – |
| Cc1cc(O)c(C(=O)/C=C/c2ccc(C)c(C)c2)c(=O)o1 | 438 | 17 | – |
| COc1ccc(/C=C/C(=O)c2c(O)cc(C)oc2=O)cc1OC | 747 | 80 | – |
| Cc1cc(O)c(C(=O)/C=C/c2ccoc2)c(=O)o1 | 320 | 171 | – |
| Cc1cc(O)c(C(=O)/C=C/c2ccccn2)c(=O)o1 | 396 | 95 | – |
| COc1cc(/C=C/C(=O)c2c(O)cc(C)oc2=O)ccc1O (stereo in doubt; form 1) [listing 2 of 2 here] | – | – | fold change (FC) [9]: 3.3 |
| CCc1ccc(CCOc2ccc(CC3SC(=O)NC3=O)cc2)nc1 (configuration not stated) [PIOGLITAZONE] | – | – | Activity [4]: 33 pg/mL; EC50 [10]: 0.6 µM; Activity (Mesenchymal stem cells [5]): Active; Activity [6]: 812 pg/mL |
| Cc1cc(O)c(C(=O)/C=C/c2cc(F)cc(F)c2)c(=O)o1 | 172 | 33 | – |
| C[C@@H]1C[C@H]2[C@@H]3CCC4=CC(=O)C=C[C@]4(C)[C@@]3(F)[C@@H](O)C[C@]2(C)[C@@]1(O)C(=O)CO [DEXAMETHASONE] | – | – | Activity [11]: 632 pg/mL |
| Cc1cc(O)c(C(=O)/C=C/c2ccc(O)c(O)c2)c(=O)o1 | 243 | 16 | – |
| Cc1cc(O)c(C(=O)/C=C/c2ccc(F)cc2)c(=O)o1 | 576 | 30 | – |
| Cc1cc(O)c(C(=O)/C=C/c2ccsc2)c(=O)o1 | 486 | 193 | – |
| Cc1cc(O)c(C(=O)/C=C/c2c[nH]c3ccccc23)c(=O)o1 | 396 | 41 | – |
| COc1cc(/C=C/C(=O)c2c(O)cc(C)oc2=O)ccc1O (stereo in doubt; form 2) | 399 | 82 | fold change (FC) [9]: 3.18; fold change (FC) [12]: 2.58 |
